Measured values taken from PMC5508980 (Molecular nutrition & food research, 2017).

What was measured:
[1] = tested on: Class I HDAC; experiment: HDAC activity assay, class I substrate, bovine heart tissue lysate; assay type: biochemical; conditions: 2 hours treatment
Procedure, shortened: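 Bovine heart lysate prepared in PBS pH 7.4 with 0.5% Triton X-100, 300 mM NaCl and protease/phosphatase inhibitors, then clarified; 30 µg protein/well in PBS. Test compound at semi-log increasing concentrations for 2 h, then class-specific AMC-acyl-lysine substrate (1 mM DMSO stock) for 2 h at 37 °C.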

[2] = biological target: recombinant HDAC1 (Homo sapiens, UniProt Q13547); experiment: Recombinant HDAC activity assay; assay type: biochemical; conditions: for remaining activity at 50 µM: 2 h, read-out: % HDAC activity, Class I HDACs, 1; for % HDAC activity, Class I HDACs, 1: recombinant protein incubated with 50 µM compound, 2 hrs
[3] = biological target: recombinant HDAC2 (Homo sapiens, UniProt Q92769); experiment: Recombinant HDAC activity assay; assay type: biochemical; conditions: for remaining activity at 50 µM: 2 h, read-out: % HDAC activity, Class I HDACs, 2
[4] = biological target: recombinant HDAC3 (Homo sapiens, UniProt O15379); experiment: Recombinant HDAC activity assay; assay type: biochemical; conditions: for remaining activity at 50 µM: 2 h, read-out: % HDAC activity, Class I HDACs, 3; for % HDAC activity, Class I HDACs, 3: recombinant protein incubated with 50 µM compound, 2 hrs
[5] = biological target: T1, recombinant HDAC8 (Homo sapiens, UniProt Q9BY41); experiment: Recombinant HDAC activity assay; assay type: biochemical; conditions: for remaining activity at 50 µM: 2 h, read-out: % HDAC activity, Class I HDACs, 8; for % HDAC activity, Class I HDACs, 8: recombinant protein incubated with 50 µM compound, 2 hrs
T1 sequence (Q9BY41 1-377): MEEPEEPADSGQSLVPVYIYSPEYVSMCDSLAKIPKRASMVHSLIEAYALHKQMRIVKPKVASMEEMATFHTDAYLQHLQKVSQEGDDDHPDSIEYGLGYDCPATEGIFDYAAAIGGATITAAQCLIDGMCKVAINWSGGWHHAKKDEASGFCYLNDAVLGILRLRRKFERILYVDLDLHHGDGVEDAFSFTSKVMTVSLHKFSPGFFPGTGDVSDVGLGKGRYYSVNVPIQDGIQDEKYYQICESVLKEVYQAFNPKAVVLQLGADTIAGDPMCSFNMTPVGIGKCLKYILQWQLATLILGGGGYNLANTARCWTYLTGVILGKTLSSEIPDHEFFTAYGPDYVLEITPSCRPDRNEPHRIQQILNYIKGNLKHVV

[6] = biological target: T2, recombinant HDAC7 (Homo sapiens, UniProt Q8WUI4); experiment: Recombinant HDAC activity assay; assay type: biochemical; conditions: recombinant protein incubated with 50 µM compound, 2 hrs
T2 sequence (Q8WUI4 1-952): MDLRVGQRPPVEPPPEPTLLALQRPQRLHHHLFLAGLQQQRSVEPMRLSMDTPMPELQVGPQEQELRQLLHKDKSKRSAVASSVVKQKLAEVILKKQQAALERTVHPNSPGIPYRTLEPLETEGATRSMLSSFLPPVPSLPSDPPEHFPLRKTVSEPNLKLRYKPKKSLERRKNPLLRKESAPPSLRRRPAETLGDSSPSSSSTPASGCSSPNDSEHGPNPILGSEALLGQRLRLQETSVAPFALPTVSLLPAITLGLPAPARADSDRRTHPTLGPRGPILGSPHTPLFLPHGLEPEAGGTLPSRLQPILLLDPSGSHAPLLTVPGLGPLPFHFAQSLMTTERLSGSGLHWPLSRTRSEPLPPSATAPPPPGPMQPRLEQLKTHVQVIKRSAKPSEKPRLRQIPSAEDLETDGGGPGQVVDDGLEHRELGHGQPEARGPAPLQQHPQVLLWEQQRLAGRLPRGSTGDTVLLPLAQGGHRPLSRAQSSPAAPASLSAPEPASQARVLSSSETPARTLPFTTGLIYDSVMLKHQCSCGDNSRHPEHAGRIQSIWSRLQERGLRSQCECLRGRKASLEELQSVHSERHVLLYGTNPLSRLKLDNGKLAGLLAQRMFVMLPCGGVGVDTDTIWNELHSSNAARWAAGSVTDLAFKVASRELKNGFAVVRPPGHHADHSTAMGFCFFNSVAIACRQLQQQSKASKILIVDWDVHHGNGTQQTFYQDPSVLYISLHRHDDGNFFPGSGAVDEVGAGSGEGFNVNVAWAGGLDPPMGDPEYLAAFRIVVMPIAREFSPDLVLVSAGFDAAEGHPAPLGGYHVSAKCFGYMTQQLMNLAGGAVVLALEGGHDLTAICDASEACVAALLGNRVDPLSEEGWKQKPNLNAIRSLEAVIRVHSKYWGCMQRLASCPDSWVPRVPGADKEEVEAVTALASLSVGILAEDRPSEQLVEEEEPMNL

[7] = biological target: recombinant HDAC4 (Homo sapiens, UniProt P56524); experiment: Recombinant HDAC activity assay; assay type: biochemical; conditions: recombinant protein incubated with 50 µM compound, 2 hrs
[8] = biological target: recombinant HDAC5 (Homo sapiens, UniProt Q9UQL6); experiment: Recombinant HDAC activity assay; assay type: biochemical; conditions: for remaining activity at 50 µM: 2 h, read-out: % HDAC activity, Class IIa HDACs, 5
[9] = biological target: recombinant HDAC9 (Homo sapiens, UniProt Q9UKV0); experiment: Recombinant HDAC activity assay; assay type: biochemical; conditions: for remaining activity at 50 µM: 2 h, read-out: % HDAC activity, Class IIa HDACs, 9
[10] = biological target: T3, recombinant HDAC6 (Homo sapiens, UniProt Q9UBN7); experiment: Recombinant HDAC activity assay; assay type: biochemical; conditions: recombinant protein incubated with 50 µM compound, 2 hrs
T3 sequence (Q9UBN7 1-1215): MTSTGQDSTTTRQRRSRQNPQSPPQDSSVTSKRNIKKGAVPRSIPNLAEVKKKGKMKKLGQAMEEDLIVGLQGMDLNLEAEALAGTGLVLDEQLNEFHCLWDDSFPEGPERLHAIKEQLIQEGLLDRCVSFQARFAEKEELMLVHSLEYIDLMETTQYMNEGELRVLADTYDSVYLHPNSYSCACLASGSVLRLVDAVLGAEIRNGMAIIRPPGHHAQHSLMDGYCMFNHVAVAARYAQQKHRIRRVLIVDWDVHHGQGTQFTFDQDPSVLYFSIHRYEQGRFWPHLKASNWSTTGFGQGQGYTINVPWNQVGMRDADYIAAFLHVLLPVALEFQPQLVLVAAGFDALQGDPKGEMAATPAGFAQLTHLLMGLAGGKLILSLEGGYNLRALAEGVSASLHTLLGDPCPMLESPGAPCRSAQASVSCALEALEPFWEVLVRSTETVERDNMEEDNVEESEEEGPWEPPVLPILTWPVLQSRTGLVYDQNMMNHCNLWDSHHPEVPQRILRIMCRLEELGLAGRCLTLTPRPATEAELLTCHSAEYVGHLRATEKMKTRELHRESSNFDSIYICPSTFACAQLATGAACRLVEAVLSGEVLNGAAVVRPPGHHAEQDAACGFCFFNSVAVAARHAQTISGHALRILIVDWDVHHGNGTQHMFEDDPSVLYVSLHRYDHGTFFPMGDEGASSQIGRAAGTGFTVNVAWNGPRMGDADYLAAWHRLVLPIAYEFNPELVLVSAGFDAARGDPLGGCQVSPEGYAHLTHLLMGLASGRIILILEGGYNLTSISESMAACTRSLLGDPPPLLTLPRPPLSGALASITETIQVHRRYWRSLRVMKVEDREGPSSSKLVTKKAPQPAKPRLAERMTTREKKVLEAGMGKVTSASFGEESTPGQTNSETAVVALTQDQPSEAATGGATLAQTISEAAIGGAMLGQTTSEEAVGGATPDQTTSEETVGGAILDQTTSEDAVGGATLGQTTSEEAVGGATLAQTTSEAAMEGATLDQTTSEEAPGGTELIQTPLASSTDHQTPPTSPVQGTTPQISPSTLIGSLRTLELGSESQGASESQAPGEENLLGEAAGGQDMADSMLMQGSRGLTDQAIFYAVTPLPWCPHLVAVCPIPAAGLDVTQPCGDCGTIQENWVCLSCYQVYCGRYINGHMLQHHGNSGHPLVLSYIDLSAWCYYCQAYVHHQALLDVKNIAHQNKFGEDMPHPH

[11] = biological target: T4, recombinant HDAC10 (Homo sapiens, UniProt Q969S8); experiment: Recombinant HDAC activity assay; assay type: biochemical; conditions: for % HDAC activity, Class IIb HDACs, 10: recombinant protein incubated with 50 µM compound, 2 hrs; for remaining activity at 50 µM: 2 h, read-out: % HDAC activity, Class IIb HDACs, 10
T4 sequence (Q969S8 1-669): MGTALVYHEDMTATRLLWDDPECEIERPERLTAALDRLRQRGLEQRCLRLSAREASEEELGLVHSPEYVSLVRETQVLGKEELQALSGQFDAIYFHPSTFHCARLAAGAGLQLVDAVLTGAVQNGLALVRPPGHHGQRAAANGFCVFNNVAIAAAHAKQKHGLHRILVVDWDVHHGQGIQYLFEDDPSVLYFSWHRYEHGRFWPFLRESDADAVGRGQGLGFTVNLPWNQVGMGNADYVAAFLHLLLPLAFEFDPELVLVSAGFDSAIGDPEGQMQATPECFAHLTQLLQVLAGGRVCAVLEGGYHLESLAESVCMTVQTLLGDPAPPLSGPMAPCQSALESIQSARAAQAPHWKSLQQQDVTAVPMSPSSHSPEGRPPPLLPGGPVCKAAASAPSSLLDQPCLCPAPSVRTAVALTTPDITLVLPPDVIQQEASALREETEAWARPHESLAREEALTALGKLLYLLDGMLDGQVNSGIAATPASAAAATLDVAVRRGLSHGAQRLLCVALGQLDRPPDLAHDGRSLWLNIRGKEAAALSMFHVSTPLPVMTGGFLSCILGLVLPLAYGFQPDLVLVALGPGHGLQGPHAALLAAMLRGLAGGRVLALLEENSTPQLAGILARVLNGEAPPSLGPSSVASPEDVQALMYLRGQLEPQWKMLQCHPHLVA

[12] = tested on: HDAC activity in bovine cardiac tissue; experiment: Natural product library screen with class-selective HDAC substrates; assay type: biochemical; conditions: 2 hours treatment
Procedure, shortened: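 The screen covered 131 natural compounds against bovine cardiac tissue lysate at 30 µg protein/well in PBS (pH 7.4 lysis buffer with Triton X-100 and NaCl). Test compound for 2 h, then separate class I, IIa or IIb fluorogenic acyl-lysine-AMC substrates for 2 h at 37 °C. Developer (Triton X-100, 3 µM TSA, 0.75 mg/ml trypsin) for 20 min; fluorescence read at 360/460 nm.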

[13] = tested on: H9c2 cells; experiment: Acetyl-H3K9/14 immunoblot of whole cell extract; assay type: cell-based, rat; conditions: H9c2 myocytes, 50 µM, 2 hours
Procedure, shortened: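 H9c2 cells were grown in DMEM with 10% FBS and treated at 90% confluence for 2 h with test compound or DMSO, with TSA as positive control. Washed in ice-cold PBS, lysed in PBS pH 7.4 with 0.5% Triton X-100 and 300 mM NaCl plus inhibitors, sonicated and clarified. SDS-PAGE, nitrocellulose, acetyl-H3K9/14 and total H3 antibodies, chemiluminescence; densitometry; ANOVA with Tukey.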

[14] = recombinant protein incubated with 50 µM compound, 2 hrs

Chain of recombinant HDAC2 (Q92769 whole entry): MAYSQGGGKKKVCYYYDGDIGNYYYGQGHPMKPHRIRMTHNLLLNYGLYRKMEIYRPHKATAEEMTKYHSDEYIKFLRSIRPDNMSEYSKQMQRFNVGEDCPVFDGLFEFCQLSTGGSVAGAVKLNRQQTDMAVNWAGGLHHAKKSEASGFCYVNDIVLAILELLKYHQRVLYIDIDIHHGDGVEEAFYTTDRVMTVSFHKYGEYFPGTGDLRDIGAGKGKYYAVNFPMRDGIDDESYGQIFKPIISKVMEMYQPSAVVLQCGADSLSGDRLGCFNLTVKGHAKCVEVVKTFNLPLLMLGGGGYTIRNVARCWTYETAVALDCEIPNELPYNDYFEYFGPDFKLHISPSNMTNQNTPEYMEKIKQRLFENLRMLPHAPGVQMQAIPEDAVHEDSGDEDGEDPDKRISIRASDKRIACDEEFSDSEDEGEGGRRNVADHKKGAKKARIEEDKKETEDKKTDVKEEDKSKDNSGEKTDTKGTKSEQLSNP
Chain of recombinant HDAC1 (Q13547 whole entry): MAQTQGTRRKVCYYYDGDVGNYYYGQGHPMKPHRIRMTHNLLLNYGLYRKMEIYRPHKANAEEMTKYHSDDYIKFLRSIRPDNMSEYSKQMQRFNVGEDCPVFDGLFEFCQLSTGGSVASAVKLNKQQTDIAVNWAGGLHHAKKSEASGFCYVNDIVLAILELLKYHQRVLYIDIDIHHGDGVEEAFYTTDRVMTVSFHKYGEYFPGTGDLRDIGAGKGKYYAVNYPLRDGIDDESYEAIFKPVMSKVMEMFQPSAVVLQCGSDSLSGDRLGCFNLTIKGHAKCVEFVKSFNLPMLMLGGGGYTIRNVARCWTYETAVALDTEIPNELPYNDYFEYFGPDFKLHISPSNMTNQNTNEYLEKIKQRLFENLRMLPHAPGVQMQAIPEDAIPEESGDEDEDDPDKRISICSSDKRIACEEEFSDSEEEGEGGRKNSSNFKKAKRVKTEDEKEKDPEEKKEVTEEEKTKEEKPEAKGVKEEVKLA
Chain of recombinant HDAC3 (O15379 whole entry): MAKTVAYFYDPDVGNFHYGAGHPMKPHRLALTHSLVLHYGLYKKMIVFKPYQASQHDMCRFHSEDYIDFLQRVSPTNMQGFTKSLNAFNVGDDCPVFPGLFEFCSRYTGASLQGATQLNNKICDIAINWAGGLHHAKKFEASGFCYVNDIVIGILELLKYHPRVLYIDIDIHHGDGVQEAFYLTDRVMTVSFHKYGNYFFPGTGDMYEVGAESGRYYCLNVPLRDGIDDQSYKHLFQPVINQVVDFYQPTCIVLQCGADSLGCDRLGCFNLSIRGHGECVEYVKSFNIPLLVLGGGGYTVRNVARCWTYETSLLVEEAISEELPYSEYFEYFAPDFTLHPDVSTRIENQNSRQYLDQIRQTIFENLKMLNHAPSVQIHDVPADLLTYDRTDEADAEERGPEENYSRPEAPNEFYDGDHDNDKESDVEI
Chain of recombinant HDAC3 (Q9Y618 395-489 partner limits assumed): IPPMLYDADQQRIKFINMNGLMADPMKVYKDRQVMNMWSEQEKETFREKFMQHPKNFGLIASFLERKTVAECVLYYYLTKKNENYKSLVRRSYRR
Chain of recombinant HDAC9 (Q9UKV0 whole entry): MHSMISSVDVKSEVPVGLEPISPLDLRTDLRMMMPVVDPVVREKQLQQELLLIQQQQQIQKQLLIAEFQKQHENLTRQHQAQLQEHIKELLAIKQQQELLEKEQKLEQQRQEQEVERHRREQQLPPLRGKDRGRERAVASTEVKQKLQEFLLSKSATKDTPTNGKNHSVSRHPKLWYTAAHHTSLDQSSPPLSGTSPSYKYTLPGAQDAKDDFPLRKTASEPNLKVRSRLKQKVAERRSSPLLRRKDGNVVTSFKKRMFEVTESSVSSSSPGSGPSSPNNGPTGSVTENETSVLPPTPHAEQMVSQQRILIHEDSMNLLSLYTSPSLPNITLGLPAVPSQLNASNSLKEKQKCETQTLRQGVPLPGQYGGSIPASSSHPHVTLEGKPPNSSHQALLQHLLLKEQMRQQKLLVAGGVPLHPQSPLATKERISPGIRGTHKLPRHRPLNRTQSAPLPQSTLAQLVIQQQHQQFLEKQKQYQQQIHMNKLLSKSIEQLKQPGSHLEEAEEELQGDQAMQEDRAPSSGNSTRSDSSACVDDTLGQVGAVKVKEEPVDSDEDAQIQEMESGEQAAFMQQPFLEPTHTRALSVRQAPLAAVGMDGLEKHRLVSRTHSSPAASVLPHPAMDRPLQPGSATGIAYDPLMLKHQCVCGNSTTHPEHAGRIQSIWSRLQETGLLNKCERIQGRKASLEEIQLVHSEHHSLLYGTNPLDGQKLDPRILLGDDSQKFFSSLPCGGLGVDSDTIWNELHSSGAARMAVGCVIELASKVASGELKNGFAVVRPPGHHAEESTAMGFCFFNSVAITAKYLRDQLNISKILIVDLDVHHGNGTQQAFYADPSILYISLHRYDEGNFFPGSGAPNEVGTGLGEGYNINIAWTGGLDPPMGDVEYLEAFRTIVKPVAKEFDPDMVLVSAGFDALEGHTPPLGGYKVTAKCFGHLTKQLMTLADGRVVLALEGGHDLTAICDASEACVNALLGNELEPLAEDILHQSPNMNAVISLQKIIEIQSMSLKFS
Chain of recombinant HDAC5 (Q9UQL6 whole entry): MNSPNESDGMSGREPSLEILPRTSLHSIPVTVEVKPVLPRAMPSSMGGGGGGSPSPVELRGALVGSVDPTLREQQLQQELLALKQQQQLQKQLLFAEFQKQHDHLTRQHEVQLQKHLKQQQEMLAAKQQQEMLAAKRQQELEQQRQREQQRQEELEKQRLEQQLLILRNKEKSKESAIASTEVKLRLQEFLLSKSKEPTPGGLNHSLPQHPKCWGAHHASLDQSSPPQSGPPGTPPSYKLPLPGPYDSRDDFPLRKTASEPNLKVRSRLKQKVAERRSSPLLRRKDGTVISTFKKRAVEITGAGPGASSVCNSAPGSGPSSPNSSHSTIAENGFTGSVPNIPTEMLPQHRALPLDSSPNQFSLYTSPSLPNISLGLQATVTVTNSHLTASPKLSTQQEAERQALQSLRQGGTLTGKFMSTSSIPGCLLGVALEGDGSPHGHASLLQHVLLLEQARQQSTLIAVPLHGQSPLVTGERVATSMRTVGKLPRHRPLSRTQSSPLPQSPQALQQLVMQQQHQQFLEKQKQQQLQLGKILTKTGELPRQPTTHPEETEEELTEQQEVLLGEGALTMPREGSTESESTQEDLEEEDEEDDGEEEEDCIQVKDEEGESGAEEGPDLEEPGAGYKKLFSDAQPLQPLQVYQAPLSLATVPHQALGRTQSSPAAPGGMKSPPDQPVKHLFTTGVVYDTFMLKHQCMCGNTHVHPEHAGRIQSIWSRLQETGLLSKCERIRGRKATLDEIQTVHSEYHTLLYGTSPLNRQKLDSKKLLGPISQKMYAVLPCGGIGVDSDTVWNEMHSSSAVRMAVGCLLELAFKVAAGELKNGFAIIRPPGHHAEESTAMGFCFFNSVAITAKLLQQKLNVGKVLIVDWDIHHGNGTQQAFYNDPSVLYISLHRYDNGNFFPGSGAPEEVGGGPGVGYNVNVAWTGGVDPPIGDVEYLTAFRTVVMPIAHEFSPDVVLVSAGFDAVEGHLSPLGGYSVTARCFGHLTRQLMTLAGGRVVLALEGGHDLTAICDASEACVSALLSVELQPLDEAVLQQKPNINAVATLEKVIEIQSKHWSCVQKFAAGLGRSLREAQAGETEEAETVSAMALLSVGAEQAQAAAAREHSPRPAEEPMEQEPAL
Chain of recombinant HDAC4 (P56524 whole entry): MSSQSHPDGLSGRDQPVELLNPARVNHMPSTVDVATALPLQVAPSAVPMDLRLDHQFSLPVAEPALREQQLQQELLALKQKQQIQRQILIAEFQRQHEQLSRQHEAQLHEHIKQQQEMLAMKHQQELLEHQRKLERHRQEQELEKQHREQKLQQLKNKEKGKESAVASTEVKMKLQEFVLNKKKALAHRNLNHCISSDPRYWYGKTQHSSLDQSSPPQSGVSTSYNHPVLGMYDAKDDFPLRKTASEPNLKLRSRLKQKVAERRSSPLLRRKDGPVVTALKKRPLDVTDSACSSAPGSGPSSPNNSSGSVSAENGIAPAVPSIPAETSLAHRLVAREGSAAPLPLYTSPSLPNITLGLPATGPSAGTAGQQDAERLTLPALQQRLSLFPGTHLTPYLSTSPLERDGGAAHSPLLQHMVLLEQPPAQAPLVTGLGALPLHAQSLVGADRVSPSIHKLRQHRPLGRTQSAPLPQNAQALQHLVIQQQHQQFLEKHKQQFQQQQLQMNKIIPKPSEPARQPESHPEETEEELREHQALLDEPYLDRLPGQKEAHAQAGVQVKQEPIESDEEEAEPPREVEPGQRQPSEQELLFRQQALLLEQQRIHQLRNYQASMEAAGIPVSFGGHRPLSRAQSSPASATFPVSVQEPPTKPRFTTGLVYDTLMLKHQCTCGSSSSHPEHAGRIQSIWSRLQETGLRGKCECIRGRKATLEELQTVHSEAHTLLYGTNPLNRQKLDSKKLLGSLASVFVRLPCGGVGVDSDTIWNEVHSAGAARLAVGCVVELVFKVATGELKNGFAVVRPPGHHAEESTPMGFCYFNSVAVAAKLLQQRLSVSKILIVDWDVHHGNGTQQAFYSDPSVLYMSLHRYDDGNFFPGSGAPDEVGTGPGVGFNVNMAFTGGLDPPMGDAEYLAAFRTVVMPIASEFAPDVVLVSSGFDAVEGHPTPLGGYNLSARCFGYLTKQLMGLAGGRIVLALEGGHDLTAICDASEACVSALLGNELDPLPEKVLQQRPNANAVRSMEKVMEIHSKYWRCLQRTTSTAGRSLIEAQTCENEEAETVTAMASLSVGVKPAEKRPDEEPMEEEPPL

O=c1cc(-c2ccc(O)cc2)oc2cc(O)cc(O)c12 [Apigenin]
class I HDAC activity, effect in words [1]: only inhibit class I HDAC activity | remaining activity at 50 µM [2]: 76.4% | remaining activity at 50 µM [3]: 90.4% | remaining activity at 50 µM [4]: 72.7% | remaining activity at 50 µM [5]: 76.5% | % HDAC activity, Class IIa HDACs, 7 [6]: -

Nc1ccccc1NC(=O)c1ccc(CNc2nccc(-c3cccnc3)n2)cc1 [MGCD, MGCD0103, reference compound]
class I HDAC activity, effect in words [1]: only inhibited class I HDAC activity

COc1cc2c(cc1OC)-c1cc3ccc(OC)c(OC)c3c[n+]1CC2 [Palmatine]
class I HDAC activity, effect in words [1]: only inhibit class I HDAC activity | % HDAC activity, Class I HDACs, 1 [2]: 44.8% | % HDAC activity, Class I HDACs, 2 [3, 14]: 17.5% | % HDAC activity, Class I HDACs, 3 [4]: 47.1% | % HDAC activity, Class I HDACs, 8 [5]: 40.9% | % HDAC activity, Class IIa HDACs, 7 [6]: -

Myricitrin
% HDAC activity, Class I HDACs, 1 [2]: 75.1% | % HDAC activity, Class I HDACs, 3 [4]: 67.7% | % HDAC activity, Class I HDACs, 8 [5]: 65.4% | % HDAC activity, Class IIa HDACs, 4 [7]: 93.5% | % HDAC activity, Class IIa HDACs, 5 [8, 14]: 68.3% | % HDAC activity, Class IIa HDACs, 7 [6]: - | % HDAC activity, Class IIa HDACs, 9 [9, 14]: 69.3% | % HDAC activity, Class IIb HDACs, 6 [10]: 87.2% | % HDAC activity, Class IIb HDACs, 10 [11]: 67.0%

O=c1cc(-c2ccc(O)c(O)c2)oc2cc(O)cc(O)c12 [Luteolin]
remaining activity at 50 µM [2]: 60.7% | remaining activity at 50 µM [3]: 49.5% | remaining activity at 50 µM [4]: 51.4% | remaining activity at 50 µM [5]: 52.8% | remaining activity at 50 µM [8]: 59.5% | % HDAC activity, Class IIa HDACs, 7 [6]: - | remaining activity at 50 µM [9]: 52.3% | remaining activity at 50 µM [11]: 55.9% | catalytic HDAC activity across class I, IIa and IIb substrates, effect in words [12]: dose-dependent pan-HDAC inhibition

Cc1cc2c(C(C)C)c(O)c(O)c(C=O)c2c(O)c1-c1c(C)cc2c(C(C)C)c(O)c(O)c(C=O)c2c1O [Gossypol]
remaining activity at 50 µM [2]: 42.6% | remaining activity at 50 µM [3]: 15.1% | remaining activity at 50 µM [4]: 42.1% | remaining activity at 50 µM [5]: 40.7% | remaining activity at 50 µM [8]: 51.5% | % HDAC activity, Class IIa HDACs, 7 [6]: - | remaining activity at 50 µM [9]: 44.5% | remaining activity at 50 µM [11]: 42.6% | catalytic HDAC activity across class I, IIa and IIb substrates, effect in words [12]: dose-dependent pan-HDAC inhibition | acetylation of histone 3 on lysine 9/14 (Ac-H3 K9/14) via immunoblot [13]: increased

O=C(O[C@@H]1Cc2c(O)cc(O)cc2O[C@@H]1c1cc(O)c(O)c(O)c1)c1cc(O)c(O)c(O)c1 [EGCG, epigallocatechin gallate]
% HDAC activity, Class I HDACs, 8 [5]: 89.1% | % HDAC activity, Class IIa HDACs, 4 [7]: 82.5% | % HDAC activity, Class IIa HDACs, 7 [6]: - | % HDAC activity, Class IIb HDACs, 10 [11]: 91.2%
